Results reported in ChEMBL document CHEMBL5335840, “Stereoselective synthesis and antiproliferative activity of allo-gibberic acid-based 1,3-aminoalcohol regioisomers” (RSC Med Chem, 2024).
pIC50: −log10 of the molar value.

Legend:
HeLa = assay: Antiproliferative activity against human HeLa cells assessed as inhibition of cell growth incubated for 72 hrs by MTT assay; assay type: functional, cell-based
Outline: (§1)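 Cells kept in Eagle's MEM with 10% FBS, 1% non-essential amino acids and 1% antibiotic-antimycotic at 37 °C, 5% CO2. Seeded at 5000 cells per well and incubated overnight before compound addition. Growth inhibition tested at 10 and 30 μM, IC50 from 1.0–30.0 μM (four concentrations). MTT added for 4 h, formazan dissolved in DMSO, absorbance read at 545 nm. Untreated control, two experiments of five wells.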

SiHa = assay: Antiproliferative activity against human SiHa cells assessed as inhibition of cell growth incubated for 72 hrs by MTT assay; assay type: functional, cell-based; outline: as §1
MDA-MB-231 = assay: Antiproliferative activity against human MDA-MB-231 cells assessed as inhibition of cell growth incubated for 72 hrs by MTT assay; assay type: functional, cell-based; details: MDA-MB-231, 72 h; outline: as §1
A2780 = assay: Antiproliferative activity against human A2780 cells assessed as inhibition of cell growth incubated for 72 hrs by MTT assay; assay type: functional, cell-based; details: A2780, 72 h; outline: as §1
[1] = Cytotoxicity against mouse NIH/3T3 cells assessed as inhibition of cell growth incubated for 72 hrs by MTT assay; assay type: toxicity, cell-based, NIH3T3; outline: as §1
MCF7 = assay: Antiproliferative activity against human MCF7 cells assessed as inhibition of cell growth incubated for 72 hrs by MTT assay; assay type: functional, cell-based; details: MCF7, 72 h; outline: as §1

Structure (SMILES) | pIC50 (HeLa) | pIC50 (MDA-MB-231) | pIC50 (A2780) | pIC50 (MCF7) | pIC50 (SiHa) | IC50 at 72 h [1] [µM]
CCOC(=O)[C@H]1c2c(C)cccc2[C@H]2CC[C@@]3(CN[C@@H](C)c4ccc5ccccc5c4)C[C@]21C[C@H]3O | 5.29 |  |  | 5.44 | 5.36 | 4.62
CCOC(=O)[C@H]1c2c(C)cccc2[C@H]2CC[C@@]3(CO)C[C@]21C[C@@H]3N[C@@H](C)c1cccc2ccccc12 | 4.68 | 4.98 |  | 5.46 | 4.65 | 6.02
CCOC(=O)[C@H]1c2c(C)cccc2[C@H]2CC[C@@]3(CO)C[C@]21C[C@@H]3NCc1cc(Br)ccc1O | 5.30 | 5.19 | 5.29 | 5.41 | 4.66 | 19.7
CCOC(=O)[C@H]1c2c(C)cccc2[C@H]2CC[C@@]3(CO)C[C@]21C[C@@H]3N[C@H](C)c1cccc2ccccc12 | 4.73 | 4.71 | 5.34 | 5.15 | 4.64 | 14.5
CCOC(=O)[C@H]1c2c(C)cccc2[C@H]2CC[C@@]3(CNCc4cc(Br)ccc4O)C[C@]21C[C@H]3O | 5.33 | 5.30 | 5.27 | 5.62 | 4.69 | 13

The remaining molecules from weak to strong by pIC50 (HeLa), led by results:

pIC50 (HeLa) | pIC50 (MDA-MB-231) | pIC50 (A2780) | pIC50 (MCF7) | Structure (SMILES) | pIC50 (SiHa) | IC50 at 72 h [1] [µM]
4.73 | 5.11 |  | 5.36 | CCOC(=O)[C@H]1c2c(C)cccc2[C@H]2CC[C@@]3(CNCc4ccc(F)cc4)C[C@]21C[C@H]3O | 5.08 | 15.2
4.89 | 5.19 | 4.86 | 5.39 | CCOC(=O)[C@H]1c2c(C)cccc2[C@H]2CC[C@@]3(CNCc4ccc(OC)cc4)C[C@]21C[C@H]3O | 4.75 | 14.7
5.36 | 5.36 | 5.36 |  | CCOC(=O)[C@H]1c2c(C)cccc2[C@H]2CC[C@]3(O)C[C@@]21C[C@]3(O)CN[C@@H](C)c1cccc2ccccc12 | 5.36 | 4.38
5.40 | 5.33 | 5.34 | 5.50 | CCOC(=O)[C@H]1c2c(C)cccc2[C@H]2CC[C@@]3(CO)C[C@]21C[C@@H]3NCCc1c[nH]c2ccccc12 | 5.39 | 13
